# Test results reported in ChEMBL document CHEMBL4732173, “Easily accessed nitroquinolones exhibiting potent and selective anti-tubercular activity” (Eur J Med Chem, 2021).
# System: Mycobacterium tuberculosis
# Assay: Antitubercular activity against Mycobacterium tuberculosis harboring gfp reporter gene and DrpE1 mutation assessed as inhibition of bacterial growth incubated for 14 days by fluorescence based analysis
# Assay type: functional
# Details: time 14 day
row,Compound,MIC90 [µM]
1,COCCNC(=O)c1cn(Cc2ccc(F)cc2)c2ccc([N+](=O)[O-])cc2c1=O,62.5

# System: Mycobacterium tuberculosis
# Assay: Antitubercular activity against Mycobacterium tuberculosis harboring gfp reporter gene and wild type DrpE1 assessed as inhibition of bacterial growth incubated for 14 days by fluorescence based analysis
# Assay type: functional
# Details: 336 h, time 14 day
# Outline: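 Controls were rifampicin at 2× MIC and 5% DMSO. Plates ran 14 days at 37 °C, 5% CO2, with GFP read at ex 485/em 520. Data were normalised and curve-fitted (Levenberg-Marquardt). MIC90 is the lowest concentration inhibiting >90% of growth.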
row,Compound,MIC90 [µM]
1,O=C(NCCOCCO)c1cn(Cc2cccc(Cl)c2)c2ccc([N+](=O)[O-])cc2c1=O,16
2,O=C(NCCN1CCOCC1)c1cn(Cc2cccc(Cl)c2)c2ccc([N+](=O)[O-])cc2c1=O,31.9
3,N#Cc1cccc(Cn2cc(C(=O)NO)c(=O)c3cc([N+](=O)[O-])ccc32)c1,> 125
4,O=C(NCCN1CCOCC1)c1cn(Cc2cccc(F)c2)c2ccc([N+](=O)[O-])cc2c1=O,> 125
5,O=C(NCCOCCO)c1cn(Cc2cccc(F)c2)c2ccc([N+](=O)[O-])cc2c1=O,> 125
6,COCCNC(=O)c1cn(Cc2cccc(C#N)c2)c2ccc([N+](=O)[O-])cc2c1=O,> 125
7,CCOC(=O)c1c[nH]c2c(C(F)(F)F)cc([N+](=O)[O-])cc2c1=O,1.84
8,O=C(NCCNCCO)c1cn(Cc2cccc(F)c2)c2ccc([N+](=O)[O-])cc2c1=O,3.7
9,N#Cc1ccc(Cn2cc(C(=O)NCCNCCO)c(=O)c3cc([N+](=O)[O-])ccc32)cc1,> 125
10,N#Cc1cccc(Cn2cc(C(=O)O)c(=O)c3cc([N+](=O)[O-])ccc32)c1,> 125
11,N#Cc1cccc(Cn2cc(C(=O)NCCNCCO)c(=O)c3cc([N+](=O)[O-])ccc32)c1,3.69
12,O=C(NCCNCCO)c1cn(Cc2ccc(F)cc2)c2ccc([N+](=O)[O-])cc2c1=O,0.919
13,NNC(=O)c1ccncc1 [ISONIAZID],0.2
14,COCCNC(=O)c1cn(Cc2cccc(F)c2)c2ccc([N+](=O)[O-])cc2c1=O,> 125
15,O=C(NCCN1CCOCC1)c1cn(Cc2cccc(Br)c2)c2ccc([N+](=O)[O-])cc2c1=O,> 125
16,COCCNC(=O)c1cn(Cc2cccc(Cl)c2)c2ccc([N+](=O)[O-])cc2c1=O,0.675
17,O=C(NO)c1cn(Cc2cccc(Br)c2)c2ccc([N+](=O)[O-])cc2c1=O,> 125
18,CO[C@H]1/C=C/O[C@@]2(C)Oc3c(C)c(O)c4c(O)c(c(/C=N/N5CCN(C)CC5)c(O)c4c3C2=O)NC(=O)/C(C)=C\C=C\[C@H](C)[C@H](O)[C@@H](C)[C@@H](O)[C@@H](C)[C@H](OC(C)=O)[C@@H]1C [RIFAMPIN],0.01
19,O=C(NCCOCCO)c1cn(Cc2ccc(F)cc2)c2ccc([N+](=O)[O-])cc2c1=O,8.08
20,COCCNC(=O)c1cn(Cc2ccc(F)cc2)c2ccc([N+](=O)[O-])cc2c1=O,< 0.244
21,COCCNC(=O)c1cn(Cc2ccc(C#N)cc2)c2ccc([N+](=O)[O-])cc2c1=O,> 125
22,O=C(NO)c1cn(Cc2cccc(F)c2)c2ccc([N+](=O)[O-])cc2c1=O,> 125
23,N#Cc1ccc(Cn2cc(C(=O)NCCOCCO)c(=O)c3cc([N+](=O)[O-])ccc32)cc1,14
24,N#Cc1cccc(Cn2cc(C(=O)NCCOCCO)c(=O)c3cc([N+](=O)[O-])ccc32)c1,15
25,O=C(NO)c1cn(Cc2cccc(Cl)c2)c2ccc([N+](=O)[O-])cc2c1=O,125
